For data set [1], the target named is Poly [ADP-ribose] polymerase 2 (Homo sapiens, UniProt Q9UGN5). Kind of data set: Inhibition of PARP-2 (unknown origin) pre-incubated for 30 mins before addition of activated DNA and NAD by chemiluminescent assay.
The nature of data set [2]: Oral bioavailability in Sprague-Dawley rat at 5 mg/kg by LC-MS/MS analysis. It is filed as ADME, organism-based. To be noted: in vivo. In outline:
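Pharmacokinetics in Sprague-Dawley rats, three per group. iv 2 mg/kg in 38% DMA in water; po 5 mg/kg. Plasma was protein-precipitated, diluted with water and analysed by LC-MS/MS using an acetonitrile/0.1% formic acid gradient. Values are means of three rats.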

A short description of data set [3]: Clearance in rat at 5 mg/kg, po by LC-MS/MS analysis. The format is ADME, organism-based. To be noted: in vivo.
Data set [4] is described as follows: AUC (0 to 24 hrs) in rat at 5 mg/kg, po by LC-MS/MS analysis. It is filed as ADME, organism-based. To be noted: in vivo. Also on record: time < 24 hr, route oral, dose 5 mg/kg.
Data set [5] is described as follows: Clearance in mouse liver microsomes. It is filed as ADME, Microsome. To be noted: read-out: CLH. Background: Liver microsomes are vesicles of endoplasmic reticulum, rich in cytochrome P450 enzymes.
Data set [6] concerns the target hERG (KCNH2) (Homo sapiens, UniProt Q12809). Briefly: Inhibition of human ERG activity at 20 uM by functional cellular assay.
For data set [7], the target named is T1, Poly [ADP-ribose] polymerase 1 (Homo sapiens, UniProt P09874). Briefly: Inhibition of PARP-1 in human HeLa cells incubated for 18 hrs in presence of H2O2. It is filed as cell-based.
T1 sequence (P09874 whole entry, the tested form may be a part): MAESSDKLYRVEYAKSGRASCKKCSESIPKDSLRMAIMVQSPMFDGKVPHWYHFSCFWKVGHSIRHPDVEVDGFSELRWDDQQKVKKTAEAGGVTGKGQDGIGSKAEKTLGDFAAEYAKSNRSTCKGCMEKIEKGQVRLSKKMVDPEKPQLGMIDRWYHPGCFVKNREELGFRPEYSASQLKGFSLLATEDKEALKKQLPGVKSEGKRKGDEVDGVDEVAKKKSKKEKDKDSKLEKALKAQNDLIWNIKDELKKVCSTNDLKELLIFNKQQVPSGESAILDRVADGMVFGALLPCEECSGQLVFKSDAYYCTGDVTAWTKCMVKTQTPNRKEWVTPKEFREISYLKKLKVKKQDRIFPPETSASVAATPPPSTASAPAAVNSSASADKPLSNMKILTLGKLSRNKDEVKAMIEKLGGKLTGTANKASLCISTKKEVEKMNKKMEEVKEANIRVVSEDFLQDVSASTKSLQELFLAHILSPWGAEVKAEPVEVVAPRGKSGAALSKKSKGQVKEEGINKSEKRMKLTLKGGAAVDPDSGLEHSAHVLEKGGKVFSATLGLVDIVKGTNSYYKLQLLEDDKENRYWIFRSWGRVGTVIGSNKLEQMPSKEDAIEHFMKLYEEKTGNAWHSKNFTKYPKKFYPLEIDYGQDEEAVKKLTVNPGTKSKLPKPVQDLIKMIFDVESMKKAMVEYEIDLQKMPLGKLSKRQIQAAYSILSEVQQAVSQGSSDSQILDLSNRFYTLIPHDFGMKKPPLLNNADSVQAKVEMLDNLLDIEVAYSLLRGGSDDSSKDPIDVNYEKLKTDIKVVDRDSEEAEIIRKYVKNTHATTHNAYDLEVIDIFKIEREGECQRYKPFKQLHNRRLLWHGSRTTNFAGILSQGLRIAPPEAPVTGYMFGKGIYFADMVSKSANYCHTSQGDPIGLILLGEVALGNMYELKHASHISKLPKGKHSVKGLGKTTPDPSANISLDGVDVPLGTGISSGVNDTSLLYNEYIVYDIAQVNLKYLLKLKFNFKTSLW
Data set [8] has as its target T1, Poly [ADP-ribose] polymerase 1. Kind of data set: Inhibition of human PARP-1 catalytic domain (662 to 1011 residues) expressed in Escherichia coli BL21(DE3) cells pre-incubated for 30 mins before addition of activated DNA and NAD by fluorescence based assay.
The nature of data set [9]: Solubility of the compound. The format is physicochemical.
Data set [10] deals with MDA-MB-436. Briefly: Antitumor activity against human MDA-MB-436 cells xenografted in BALB/c nude mouse assessed as inhibition of tumor growth at 25 to 50 mg/kg, po BID for 28 days followed by treatment was interruption and monitored for additional 2 months. The format is functional, organism-based. To be noted: dose 25-50 mg/kg, time 28.0 day. In outline: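 Female 8-week-old BALB/c nude mice receive 5 × 10⁶ cells in PBS:Matrigel 1:1 subcutaneously in the right flank. […] Tumors are then monitored 2 more months. Caliper volume V = 0.5ab² is taken twice weekly.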

The subject of data set [11] is NCI-H209. Briefly: Antitumor activity against human NCI-H209 cells xenografted in BALB/c nude mouse assessed as tumor relapse at 50 mg/kg, po QD for 5 consecutive days at start of study and again 14 days later and measured after 48 days. The format is functional, organism-based. To be noted: time 19.0 day. In outline: (§1)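 Female BALB/c nude mice are implanted subcutaneously with 1 × 10⁷ H209 cells in cold PBS. At ~175 mm³ they are randomized into four groups of 8. TMZ is given orally in 0.5% MC at 10 mL/kg, QD on days 1–5 and 15–19. Caliper tumor volume (0.5ab²) is measured twice weekly and reported as mean ± SEM.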
Background: In xenograft studies the graft and the host belong to different species.

The subject of data set [12] is NCI-H209. Kind of data set: Antitumor activity against human NCI-H209 cells xenografted in BALB/c nude mouse assessed as PR rate at 50 mg/kg, po QD for 5 consecutive days at start of study and again 14 days later. The format is functional. To be noted: time 19 day. Summed up:
as §1

For data set [13], the system named is NCI-H209. Kind of data set: Antitumor activity against human NCI-H209 cells xenografted in BALB/c nude mouse assessed as inhibition of tumor growth at 50 mg/kg, po QD for 5 consecutive days at start of study and again 14 days later. It is filed as functional, organism-based. The following applies: time 19.0 day. Summed up: as §1

Active and inactive are the calls of the source. The rule behind the calls is not given here.

hERG (KCNH2), sequence (Q12809 whole entry): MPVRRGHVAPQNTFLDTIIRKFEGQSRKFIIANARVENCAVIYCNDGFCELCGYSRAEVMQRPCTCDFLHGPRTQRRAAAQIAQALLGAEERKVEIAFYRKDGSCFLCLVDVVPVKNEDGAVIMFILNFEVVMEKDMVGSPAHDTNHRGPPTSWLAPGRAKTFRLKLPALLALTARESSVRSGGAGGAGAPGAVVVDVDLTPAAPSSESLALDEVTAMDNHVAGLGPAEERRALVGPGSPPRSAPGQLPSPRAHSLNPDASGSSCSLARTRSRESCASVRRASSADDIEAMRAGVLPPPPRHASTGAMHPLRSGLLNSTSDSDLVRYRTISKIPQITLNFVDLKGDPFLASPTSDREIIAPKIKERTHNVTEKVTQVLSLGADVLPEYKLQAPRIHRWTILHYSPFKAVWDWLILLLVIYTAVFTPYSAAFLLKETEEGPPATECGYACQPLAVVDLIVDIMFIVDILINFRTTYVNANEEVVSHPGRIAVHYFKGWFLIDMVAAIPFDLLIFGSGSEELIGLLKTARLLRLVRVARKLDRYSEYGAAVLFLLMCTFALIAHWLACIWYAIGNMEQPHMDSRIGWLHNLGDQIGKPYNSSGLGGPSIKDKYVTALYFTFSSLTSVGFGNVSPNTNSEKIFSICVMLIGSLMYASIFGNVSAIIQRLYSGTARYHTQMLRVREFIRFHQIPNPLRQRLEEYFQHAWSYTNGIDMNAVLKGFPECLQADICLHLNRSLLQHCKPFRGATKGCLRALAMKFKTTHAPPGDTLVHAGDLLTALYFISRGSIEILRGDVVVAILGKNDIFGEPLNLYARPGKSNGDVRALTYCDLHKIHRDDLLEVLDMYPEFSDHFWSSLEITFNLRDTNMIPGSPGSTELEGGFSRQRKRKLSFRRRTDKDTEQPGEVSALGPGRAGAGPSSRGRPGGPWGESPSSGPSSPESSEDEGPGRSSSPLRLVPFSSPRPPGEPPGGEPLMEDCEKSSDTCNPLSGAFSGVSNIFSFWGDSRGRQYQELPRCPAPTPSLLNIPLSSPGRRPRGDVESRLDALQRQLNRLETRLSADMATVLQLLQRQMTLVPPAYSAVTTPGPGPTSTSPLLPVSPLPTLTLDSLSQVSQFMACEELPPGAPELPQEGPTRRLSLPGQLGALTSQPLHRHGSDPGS
Poly [ADP-ribose] polymerase 2, sequence (Q9UGN5 whole entry): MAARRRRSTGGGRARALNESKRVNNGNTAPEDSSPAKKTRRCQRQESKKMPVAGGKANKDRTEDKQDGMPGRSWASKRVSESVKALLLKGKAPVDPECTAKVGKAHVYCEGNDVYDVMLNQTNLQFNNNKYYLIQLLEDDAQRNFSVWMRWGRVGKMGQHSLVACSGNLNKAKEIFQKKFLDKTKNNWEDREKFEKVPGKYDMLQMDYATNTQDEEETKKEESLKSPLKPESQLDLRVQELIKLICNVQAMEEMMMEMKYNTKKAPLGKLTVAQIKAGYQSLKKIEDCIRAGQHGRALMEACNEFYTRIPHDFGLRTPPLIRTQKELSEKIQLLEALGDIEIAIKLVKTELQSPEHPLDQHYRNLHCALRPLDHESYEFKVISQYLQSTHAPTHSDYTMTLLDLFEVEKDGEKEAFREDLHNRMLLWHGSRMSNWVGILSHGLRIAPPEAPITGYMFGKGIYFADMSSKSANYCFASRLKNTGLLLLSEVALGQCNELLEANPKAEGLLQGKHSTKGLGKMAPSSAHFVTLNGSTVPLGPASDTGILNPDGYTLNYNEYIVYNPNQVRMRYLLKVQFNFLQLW

As for `O=C1NN=C2CC(c3ccccc3)Cc3[nH]c4cc(F)cc1c4c32` (stereo not drawn), in data set [1], inhibition was half-maximal at 1.8 nM (IC50).

Regarding `CC(C)N1CC2=NNC(=O)c3cccc4[nH]c(c2c34)C1`, in data set [2], the bioavailability (commonly dose-corrected exposure relative to a reference, in per cent) came out at 19%. Also, the CL/F (usually the apparent clearance, not corrected for the fraction that reaches the circulation) in data set [3] amounted to 114 mL/min/kg. For the same compound, the AUC(0-t) – broadly, the area under the concentration-time curve up to a stated or last time point – at 24 h in [4] was 141 ng·h/mL. For the same compound, the CLint scaled in [5] came to 174 mL/min/kg. Moreover, testing at 20 µM in data set [6] gave an inhibition of 39%.

Consider `CN1CC2=NNC(=O)c3cc(F)cc4[nH]c(c2c34)C1`, for which the CLint scaled in data set [5] was 275 mL/min/kg.

In the case of `CC1CC2=NNC(=O)c3cc(F)cc4[nH]c(c2c34)C1` (stereo not drawn), the EC50 (commonly the concentration at which the effect is half-maximal) in data set [7] stood at 2.7 nM. For the same compound, the IC50 (in general, the concentration at which inhibition is half-maximal) in [1] was found to be 1.3 nM; in data set [8] it was 4.9 nM.

Regarding `CC1(C)CC2=NNC(=O)c3cccc4c3c2c(n4CCO)C1`, the EC50 in data set [7] is 176 nM.

On to `CC1(C)CC2=NNC(=O)c3cc(F)cc4[nH]c(c2c34)C1`, for which 20 µM produced 32% inhibition in [6].

Take `CC1(C)CCc2[nH]c3cc(F)cc4c3c2C1=NNC4=O`: the EC50 in data set [7] amounted to 45.5 nM. The midpoint of inhibition in data set [8], the IC50, lay at 28.8 nM.

In [3], `O=C1NN=C2CN(C(=O)C3CC3)Cc3[nH]c4cccc1c4c32` returned a CL/F of 114 mL/min/kg. For the same compound, the CLint scaled in [5] came out at 250 mL/min/kg. For the same compound, the inhibition – broadly, the relative decrease from the control value, in per cent – at 20 µM in data set [6] came out at 12%.

In turn, `CC(C)C1CC2=NNC(=O)c3cc(F)cc4[nH]c(c2c34)C1` (stereo not drawn) showed an IC50 in data set [1] of 0.7 nM.

As to `CCN(CC)CCn1c2c3c4c(cccc41)C(=O)NN=C3CC(C)(C)C2`, in data set [9], the solubility result is reported as “Soluble”. In data set [6], the inhibition at 20 µM was 95%.

For `CN(C)CCn1c2c3c4c(cc(F)cc41)C(=O)NN=C3CC(C)(C)C2`, the solubility result in data set [9] was “Soluble”. This compound also gave an inhibition at 20 µM in data set [6] of 73%. In data set [1], this compound came in with an IC50 of 0.3 nM.

Consider `CC1(C)CC2=NNC(=O)c3cccc4c3c2c(n4CCN2CCCC2)C1`, for which, in data set [9], the solubility entry was “Soluble”. In addition, in data set [6], testing at 20 µM gave an inhibition of 97%.

In data set [1], `O=C1NN=C2CCCCc3[nH]c4cc(F)cc1c4c32` had an IC50 of 0.7 nM.

In [6], `CC(C)(N)C(=O)N1CC2=NNC(=O)c3cccc4[nH]c(c2c34)C1` returned an inhibition at 20 µM of 43%.

Turning to `CN(C)CCn1c2c3c4c(cccc41)C(=O)NN=C3CC(C)(C)C2`, the solubility result in data set [9] is on record as “Soluble”. Also, testing at 20 µM in data set [6] gave an inhibition of 77%. Also, the midpoint of inhibition in [1], the IC50, lay at 0.3 nM.

For `CC1(C)CC2=NNC(=O)c3cccc4c3c2c(n4CCN2CCCCC2)C1`, the solubility result in [9] is “Soluble”. This compound also had an inhibition at 20 µM in data set [6] of 92%.

`CC12CCCN1Cc1[nH]c3cc(F)cc4c3c1C2=NNC4=O` (stereo not drawn): the EC50 in data set [7] turned out to be 54.7 nM. The compound also showed an IC50 in data set [8] of 73 nM.

With `NC1(C(=O)N2CC3=NNC(=O)c4cc(F)cc5[nH]c(c3c45)C2)CC1`, in data set [7], the EC50 stood at 22 nM. The compound further yielded an IC50 in [8] of 9.9 nM.

In the case of `O=C1NN=C2CN(C(=O)[C@@H]3CCCN3)Cc3[nH]c4cc(F)cc1c4c32`, in [7], the EC50 was 11.7 nM. Besides, half-maximal inhibition in [8] (IC50) required 6.6 nM.

Turning to `O=C1NN=C2CN(S(=O)(=O)C3CC3)Cc3[nH]c4cc(F)cc1c4c32`, in data set [7], the EC50 came out at 9.3 nM. In addition, inhibition in data set [8] was half-maximal at 8 nM (IC50).

`O=C1NN=C2CN(C(=O)C3(c4ccccc4)CC3)Cc3[nH]c4cc(F)cc1c4c32`: the CL/F in data set [3] amounted to 71 mL/min/kg. Also, in data set [7], the EC50 came out at 24.1 nM. For the same compound, the IC50 in [8] amounted to 28.1 nM.

In the case of `CNCCn1c2c3c4c(cccc41)C(=O)NN=C3CC(C)(C)C2`, the EC50 in [7] came to 0.5 nM. The compound further gave an IC50 in data set [8] of 7 nM.

In the case of `CC1(C)C(=O)C2=NNC(=O)c3cc(F)cc4[nH]c(c2c34)C1=O`, the EC50 in data set [7] was determined as 76.1 nM. The IC50 in data set [8] worked out at 13.1 nM.

Consider `CC1(C(=O)N2CC3=NNC(=O)c4cc(F)cc5[nH]c(c3c45)C2)CC1`, for which, in data set [7], the EC50 stood at 15.4 nM. In data set [8], the IC50 stood at 9.8 nM.

On to `O=C1NN=C2CN(C(=O)C3(O)CC3)Cc3[nH]c4cc(F)cc1c4c32`, for which the EC50 in data set [7] came to 3.5 nM. For the same compound, in [8], the IC50 was found to be 4.7 nM.

`CC1(C)C(C(=O)N2CC3=NNC(=O)c4cc(F)cc5[nH]c(c3c45)C2)C1(C)C`: in [7], the EC50 is 16.6 nM. For the same compound, the IC50 in [8] is 17.9 nM.

On to `O=C(c1cc(Cc2n[nH]c(=O)c3ccccc23)ccc1F)N1CCN(C(=O)C2CC2)CC1` [OLAPARIB], for which the TGI result in data set [10] is “Active”. Also, in data set [2], the bioavailability was 10%.

In the case of `Cn1nnc2c(C(N)=O)ncn2c1=O` [TEMOZOLOMIDE], the outcome in [11] was inactive. The Activity in data set [12] worked out at 13%. Besides, the TGI result in [13] is “Active”.

Source of the values: ChEMBL document CHEMBL4673340 (J Med Chem, 2020).
